# Source: PubChem BioAssay
# Compounds with a hit are over-represented: about 2.3% of the library has one in this group of screens.
# TRPC4 act: opens the mouse TRPC4 cation channel | B-score at 10 µM | HEK293 TRPC4beta/mu-opioid, Fluo4 calcium fluorescence; hits give high values | Q9QUQ5 | hit rate 0.49% among 310,000;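 active = B-score above 5 SD of library B-scores, and initial fluorescence ratio not above library mean plus 5 SD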;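 note: positive B-score marks a calcium rise read as TRPC4 activation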
# Target sequence (Q9QUQ5 whole entry, looked up): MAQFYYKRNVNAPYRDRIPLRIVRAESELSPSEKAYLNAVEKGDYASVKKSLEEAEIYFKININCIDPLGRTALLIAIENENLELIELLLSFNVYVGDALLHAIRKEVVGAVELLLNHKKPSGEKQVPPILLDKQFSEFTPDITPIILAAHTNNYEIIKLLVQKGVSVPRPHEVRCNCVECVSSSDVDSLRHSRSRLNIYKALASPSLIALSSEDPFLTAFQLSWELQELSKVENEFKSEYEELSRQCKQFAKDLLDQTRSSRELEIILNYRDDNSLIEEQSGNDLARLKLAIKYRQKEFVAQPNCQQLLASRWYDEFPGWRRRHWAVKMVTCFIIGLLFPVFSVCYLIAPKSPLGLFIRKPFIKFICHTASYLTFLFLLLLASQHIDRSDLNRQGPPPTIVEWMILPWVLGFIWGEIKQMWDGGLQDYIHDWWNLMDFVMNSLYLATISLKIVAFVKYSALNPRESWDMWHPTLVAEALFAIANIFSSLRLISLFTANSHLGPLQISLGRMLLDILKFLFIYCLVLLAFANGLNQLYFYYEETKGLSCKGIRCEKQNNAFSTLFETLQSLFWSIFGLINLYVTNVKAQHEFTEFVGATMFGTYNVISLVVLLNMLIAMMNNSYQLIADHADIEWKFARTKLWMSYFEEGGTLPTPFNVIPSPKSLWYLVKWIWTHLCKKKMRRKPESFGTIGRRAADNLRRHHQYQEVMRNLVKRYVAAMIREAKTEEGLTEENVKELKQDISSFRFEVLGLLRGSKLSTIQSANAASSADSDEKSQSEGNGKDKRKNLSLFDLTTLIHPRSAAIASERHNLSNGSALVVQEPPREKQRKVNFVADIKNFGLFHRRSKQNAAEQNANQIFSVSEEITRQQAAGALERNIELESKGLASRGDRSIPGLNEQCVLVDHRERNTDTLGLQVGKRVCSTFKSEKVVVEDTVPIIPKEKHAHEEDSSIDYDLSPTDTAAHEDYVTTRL
#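 Assay system – TRPC4beta and mu-opioid receptor HEK293 stable cells · Measured by – Fluo4 fluorescence, kinetic · Schedule – dye loading 45 min room temperature, 110 s kinetic read · Read-out – B-scored integrated calcium fluorescence ratio · Controls – buffer and maximal DAMGO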
# TRPC4 potent: allosterically enhances the mouse TRPC4 cation channel; HEK293 TRPC4beta/mu-opioid, DAMGO EC20, Fluo-4 Ca2+ flux; hits give high values; hit rate 0.42% among 310,000; Q9QUQ5; B-score at 10 µM;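 active = B-score of calcium response area above 5 SD of library B-scores, with initial fluorescence ratio within 5 SD of library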
# TRPC4 block: inhibitors of mouse TRPC4 channel; HEK293 TRPC4beta/mu-opioid, DAMGO-evoked Fluo4 calcium flux; hits give low values; hit rate 0.39% among 300,000; B-score at 10 µM;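 active = B-score over 3 SD under the library average, no early fluorescence shift, positive overall ratio signal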
#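 System: stable TRPC4beta/mu-opioid receptor HEK293 cells; Dosing: single-point compound dosing; Measured by: Fluo4 Ca2+ flux fluorescence; Read-out basis: per-well B score of integrated baseline-normalized Fluo4 ratio.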
# TRPC6 act: activators of mouse TRPC6 channel. Q61143. HEK293-TRPC6 membrane potential dye fluorescence; hits give high values. B-score at 10 µM. hit rate 0.13% among 310,000. AID 2550;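 active = B-score of the integrated fluorescence ratio above library mean plus 3 SD, and starting fluorescence ratio within library mean plus 5 SD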;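 note: higher score means more depolarization so channel activation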
# TRPC6 inh: mouse TRPC6 channel inhibition; Q61143; HEK293-TRPC6, membrane potential dye, ACh-evoked depolarization; hits give low values; B-score at 10 µM; hit rate 1.1% among 310,000; AID 2553;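 active = B-score under library mean minus 3 SD, initial fluorescence not abnormally high, positive integrated signal ratio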;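 note: B-score derived from integrated fluorescence ratio over the kinetic read; more negative B-score means stronger inhibition of depolarization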
# TRPC4 sel inh 2: mouse TRPC4 off-target activity of TRPC6 inhibitors, second screen. HEK293 TRPC4/MOR, membrane potential dye fluorescence; channel activated by saturating DAMGO dose. AID 2776. hit rate 42% among 920. inhibition, % at 10 µM. shares compounds with TRPC6 inh;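 active = compounds whose fluorescence signal differed from control wells by over 3 SD, either direction, in both duplicate plates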
# TRPC4 spec: selectivity of TRPC6 inhibitors: effect on mouse TRPC4 | AID 2777 | shares compounds with TRPC6 inh | activity change, negative = inhibition, % at 10 µM | hit rate 61% among 920 | HEK293 TRPC4/mu-opioid, membrane potential fluorescence;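 active = rise or fall in signal beyond 3 SD of buffer-only wells in both replicate plates, either sign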;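 note: integrated kinetic ratio of fluorescence range over baseline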
# HEK293 MPD ctr 2-1: second counter-screen for TRPC6 inhibitors: parental HEK293 cells. shares compounds with TRPC6 inh. parental HEK293 membrane potential dye fluorescence; maximal acetylcholine challenge after compound addition. signal change vs control, % at 10 µM. hit rate 31% among 920. AID 2779;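 active = membrane potential signal moving either way by over 3 SD of the maximum-effect control, in both duplicate plates, meaning non-specific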
# HEK293 MPD ctr-1: counter-screen for TRPC6 inhibitors: effect in parental HEK293 cells; shares compounds with TRPC6 inh; parental HEK293 membrane potential dye fluorescence; membrane potential signal change, % at 10 µM; hit rate 60% among 920; AID 2780;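 active = membrane potential signal shifting up or down by more than 3 SD of buffer-only wells, on both duplicate plates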
# HEK293 MPD ctr-2: checks TRPC6 modulator effects in parental HEK293 cells | AID 488924 | membrane potential signal change, % at 10 µM | shares compounds with TRPC6 inh | membrane potential dye fluorescence | hit rate 51% among 2,400;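 active = membrane potential signal moves up or down beyond 5 SD from buffer-only wells, on both duplicate plates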
# HEK293 MPD ctr 2-2: second counter-screen for TRPC6 modulators: effect in parental HEK293 cells | shares compounds with TRPC6 inh | hit rate 14% among 2,400 | inhibition, % at 10 µM | membrane potential dye fluorescence; after compound, maximal acetylcholine stimulation | AID 488926;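 active = membrane potential signal drops by more than 5 SD from the mean control signal, in both duplicate plates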
# TRPC4/MOR mod: mouse TRPC4 off-target activity of TRPC6 modulators; HEK293 TRPC4/mu-opioid, membrane potential fluorescence; AID 488927; shares compounds with TRPC6 inh; percent change from control (negative = decrease, positive = increase), % at 10 µM; hit rate 69% among 2,400;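 active = membrane potential signal moved up or down beyond 5 SD of buffer control wells, in both duplicate plates, actives on both sides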
# TRPC4 ctr inh 2: mouse TRPC4 off-target activity of TRPC6 modulators, second screen | hit rate 55% among 2,400 | HEK293 TRPC4/mu-opioid, membrane potential dye fluorescence; stimulated with maximal-effect DAMGO | AID 488928 | shares compounds with TRPC6 inh | inhibition, % at 10 µM;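 active = drop in membrane potential signal beyond 5 SD of the control wells in both duplicate plates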;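 note: TRPC4 counter screen for TRPC6 hits run under conditions tuned for TRPC6 not TRPC4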
# TRPC6 inh conf: confirmation of mouse TRPC6 inhibitors | HEK293-TRPC6, membrane potential dye, ACh-evoked depolarization | inhibition, % at 10 µM | hit rate 43% among 3,300 | shares compounds with TRPC6 inh;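 active = fluorescence ratio falls more than 5 SD below the full-stimulation control mean, in both duplicate runs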;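 note: integrated fluorescence ratio of peak minus minimum over baseline after agonist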
# TRPC6 act conf: confirmation of mouse TRPC6 activators; shares compounds with TRPC6 inh; HEK293-TRPC6 membrane potential dye fluorescence, FDSS; activation, % at 10 µM; hit rate 11% among 2,800;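 active = ratio signal rise beyond 5 SD above unstimulated control wells' mean, seen in both duplicate runs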
# A number is an active result; 0 = inactive; - = no result shown; ! = a repeat was not active.
SMILES,TRPC4 act,TRPC4 potent,TRPC4 block,TRPC6 act,TRPC6 inh,HEK293 MPD ctr-2,HEK293 MPD ctr 2-2,TRPC4/MOR mod,TRPC4 ctr inh 2,TRPC6 inh conf,others
O=P1(Oc2ccccc2)CC=C[C@H](COCc2ccccc2)O1 (stereo partly drawn),0,0,0,0,0,-,-,-,-,-,
COc1ccc(C(CNC(=O)CCc2ccsc2)N(C)C)cc1 (stereo not drawn),108,0,0,0,0,-,-,-,-,-,
CC(C)[N+](C)(CCC(C(N)=O)(c1ccccc1)c1ccccc1)C(C)C,0,0,0,0,-6.6,0,101%,0,0,88%,TRPC6 act conf=0
O=C(O)[C@H]1NC[C@H]2C[C@H]21,0,0,0,0,0,-,-,-,-,-,
CCOc1cc(CNCCc2c[nH]c3ccccc23)cc(Cl)c1OCC,46,0,0,0,0,-,-,-,-,-,
COc1ccc(-c2cc(=NCCC(=O)O)c3cc(C)ccc3o2)cc1,0,0,0,0,0,-,-,-,-,-,
CCCCCSc1cc(OC)c(CCNC)cc1OC,0,0,0,0,-6,0,0,12%,28%,0,TRPC6 act conf=0
CCC(COC(=O)c1cc(OC)c(OC)c(OC)c1)(c1ccccc1)N(C)C (stereo not drawn),54!,0,0,0,0,-,-,-,-,-,
Cn1c(O)c(C(=Nc2ccc(F)cc2)c2ccccc2Cl)c(=O)n(C)c1=O,0,0,0,0,0,-,-,-,-,-,
CCCCCCCSc1cc(OC)c(CCNC)cc1OC,0,0,0,0,-5.1,0,0,0,50%,43%,TRPC6 act conf=0
CCOc1c(Cl)cc(CNCCc2c[nH]c3ccccc23)cc1OC,53,0,0,0,0,-,-,-,-,-,
O=C(c1ccc(Cl)cc1)C1CCCN(C2CCSCC2)C1 (stereo not drawn),0,0,-5,0,-7,130%,0,28%,50%,44%,
O=C(Nc1ccccc1)c1cc([N+](=O)[O-])ccc1N1CCNCC1,0,0,0,0,0,-,-,-,-,-,
CN1CCC(OC(=O)C2c3ccccc3Oc3ccccc32)CC1,0,0,0,0,-6.8,-,-,-,-,67%,TRPC4 sel inh 2=0;TRPC4 spec=4.7%;HEK293 MPD ctr 2-1=0;HEK293 MPD ctr-1=8.4%
c1ccc2c(c1)CSc1ccccc1C2C1=NCCN1 (stereo not drawn),0,0,0,0,0,-,-,-,-,-,
COc1ccc(-c2cc(=Nc3ccccc3)c3cc(C)ccc3o2)cc1,0,0,0,0,-7.7,-,-,-,-,0,TRPC4 sel inh 2=0;TRPC4 spec=-18%;HEK293 MPD ctr 2-1=0;HEK293 MPD ctr-1=-198%;TRPC6 act conf=0
Brc1ccc2c(c1)C(OC1CN3CCC1CC3)c1ccccc1CS2 (stereo not drawn),0,29,0,0,0,-,-,-,-,-,
CN1CCC(OC(=O)Cc2ccccc2)CC1,0,0,0,0,0,-,-,-,-,-,
CCC[N+]12CCC(CC1)C(=C(c1ccccc1)c1ccccc1)C2,0,0,0,0,-5.8,0,0,14%,0,64%,
CCCOc1ccc(C(=O)NC(=S)N2C[C@H]3C[C@H](C2)c2cccc(=O)n2C3)cc1,0,0,0,0,0,-,-,-,-,-,
O=C1OC(c2ccc([N+](=O)[O-])cc2)=N/C1=C/N1CC2CC(C1)c1cccc(=O)n1C2 (stereo not drawn),96,0,0,37,0,272%,102%,57%,31%,-,TRPC6 act conf=124%
COc1ccc(C(=O)C2CCCN(Cc3cnc(C)s3)C2)cc1OC (stereo not drawn),0,0,0,0,0,-,-,-,-,-,
CCCOP(=O)(OCCC)C(NC(=O)c1cc(OC)c(OC)c(OC)c1)c1ccccc1 (stereo not drawn),0,0,0,0,0,-,-,-,-,-,
Cc1cc(C)c2c(ccc3cccc[n+]32)c1,0,0,0,0,-7.6,-260%,96%,-40%,60%,69%,TRPC6 act conf=0
COc1ccccc1N1CCN(C2CCCN(C(=O)COc3ccccc3Cl)C2)CC1 (stereo not drawn),0,0,0,0,0,-,-,-,-,-,
SMILES,TRPC4 act,TRPC4 potent,TRPC4 block,TRPC6 act,TRPC6 inh,HEK293 MPD ctr-2,HEK293 MPD ctr 2-2,TRPC4/MOR mod,TRPC4 ctr inh 2,TRPC6 inh conf,others
O=[N+]([O-])c1ccc2nc(N3CCNCC3)ccc2c1,0,0,0,0,-5,-218%,0,-38%,42%,0,TRPC6 act conf=0
COc1ccc(CCNC2CCCCC2)cc1OC,0,0,0,0,0,-,-,-,-,-,
COC(=O)Nc1ccc(N=C(N)N[N+](=O)[O-])cc1,0,0,0,0,0,-,-,-,-,-,
Fc1ccc(CNCCc2c[nH]c3ccccc23)cc1,0,0,0,0,0,-,-,-,-,-,
COc1ccc(C(=O)C2CCCN(C3CSCCSC3)C2)cc1OC (stereo not drawn),167,0,0,0,-7.7,0,83%,59%,36%,72%,TRPC6 act conf=0
O=S(=O)(c1ccc(F)cc1)N1CCCCC1c1cccnc1 (stereo not drawn),0,0,0,0,0,-,-,-,-,-,
CCC1=Nc2cc(C(=O)N3CCC4(CC3)OCCO4)ccc2Sc2ccc(Br)cc21,0,0,0,0,0,-,-,-,-,-,
COc1ccc(Cc2c(O)[nH]c(=O)[nH]c2=O)c(OC)c1,0,0,0,16,0,0,0,0,0,0,TRPC6 act conf=0
COc1ccccc1CC(=O)N1CCN(CCc2ccccc2)CC1,119,0,0,0,0,-,-,-,-,-,
c1ccc2oc(N3CCNCC3)nc2c1,72,44,0,0,0,-,-,-,-,-,
COc1ccc(CC2C(=O)NC(=O)NC2=O)c(OC)c1,0,0,0,0,0,-,-,-,-,-,
CCN1CCN(C(=O)Cc2ccccc2OC)CC1,79,0,0,0,0,-,-,-,-,-,
O=C(Cc1ccccc1)N1CCN(CCCc2ccccc2)CC1,0,0,0,0,0,-,-,-,-,-,
